Many of the other results were omitted from the sample, so hits are more common in it than they were.
Lung fibro prol – blocks proliferation of human lung fibroblasts | LL 47 human lung fibroblast viability, ATP luminescence; hits give low values | viability, % at 10 µM | 85,000 compounds, 1.1% hits | AID 719;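 active = viability at or below 50% in the single dose screen; inactive = viability above 50%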;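 also: compound exposure lasted 72 h before the ATP readout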
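Test system: LL 47 human lung fibroblasts / Incubation: 72 h compound exposure at 37 °C after overnight plating / Technique: luminescent ATP detection, CellTiter-Glo / Compound dosing: 0.1% DMSO in all compound wells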
H69AR inhibit – blocks growth of human H69AR lung tumor cells. 85,000 compounds, 6% hits. viability, % at 10 µM. H69AR lung tumor viability, ATP luminescence, 72 h; hits give low values;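 active = viability at or below 40%; inactive = viability above 40%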;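 also: multidrug resistant small cell line overexpressing MRP-1 efflux transporter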
HCT116 PTEN-null – growth suppressors of cells with PTEN tumor suppressor deletion. AID 827. viability, % at 10 µM. 140,000 compounds, 1.2% hits. HCT116 PTEN-null viability, CellTiter-Glo, 60 h; hits give low values;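 active = viability at or below a set limit, 4 SD under the median of all tested compounds, cut at about 3.7% in these data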;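 also: PTEN knockout HCT116 line with beta catenin targeted HCT116 as companion control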
bCat KO growth – beta-catenin-lacking colon tumor cell growth suppression; viability, % at 10 µM; HCT116 beta-catenin knockout viability, CellTiter-Glo, 60 h; hits give low values; 140,000 compounds, 1.5% hits;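 active = viability at or under a set limit, the compound median less 4 SD, cut at about 6% in these data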
HUVEC inhibit – inhibitors of human endothelial cell proliferation; 86,000 compounds, 1.1% hits; viability, % at 10 µM (by protocol); HUVEC proliferation, CellTiter-Glo luminescence, 72 h; hits give low values; AID 648;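 active = viability at or below 30%; inactive = viability above 30%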
A number is an active result; 0 = inactive; - = no result given.

SMILES | Lung fibro prol | H69AR inhibit | HCT116 PTEN-null | bCat KO growth | HUVEC inhibit
CCC(Sc1nnc2c3ccccc3n(CC)c2n1)C(=O)Nc1sc2c(c1C#N)CCCC2 (stereo not given) | - | - | 1.4 | 1.4 | -
CC(=O)C(Sc1ncnc2c1nnn2-c1ccc(F)cc1)C(=O)N(C)C (stereo not given) | 0 | 12 | 0 | 0 | 0
CCn1cc(C(=O)NCc2ccco2)c(=O)c2cc(S(=O)(=O)N3CC(C)CC(C)C3)ccc21 (stereo not given) | 0 | 0 | 0 | 0 | 22
O=C(Nc1cc2c(cc1Br)OCCCO2)c1ccccc1 | - | - | 0 | 0 | -
CCC(=O)Nc1ccccc1Nc1cc(C#N)c(C#N)cc1[N+](=O)[O-] | 0 | 0 | - | - | 0
COc1ccccc1C(=O)Nc1ccc(S(=O)(=O)N2CCc3ccccc32)cc1 | 0 | 0 | 0 | 0 | 0
CN(C)c1ccccc1C(=O)c1ccccc1N(C)C | 0 | 14 | 0 | 0 | 0
Cc1c(Cl)ccc2sc(NC(=O)CN3C(=O)c4ccccc4C3=O)nc12 | - | - | 0.5 | 0.8 | -
N#Cc1cc2ccccc2nc1SCC(=O)Nc1ccc(S(=O)(=O)N2CCCC2)cc1 | 0 | 0 | 0 | 0 | 0
Cc1c(C(=O)NCc2ccccc2)oc2ccc(S(=O)(=O)N3CCC4(CC3)OCCO4)cc12 | 0 | 0 | 0 | 0 | 0
Nc1ccc(N2CCCCCC2)cc1 | 0 | 2.1 | 0 | 0 | 0
COc1cccc2c(=O)c(SC(F)(F)C(F)C(F)(F)F)c(C)[nH]c12 (stereo not given) | 0 | 17 | 0 | 0 | 0
CCOC(=O)c1ccc(NC2=CC(=O)C(=O)c3ccccc32)cc1 | 3.9 | 0 | 0 | 1.4 | 5.4
CCOC(=O)C1CCCN(C(=O)Cn2sc3nc(C)cc(C)c3c2=O)C1 (stereo not given) | 0 | 1.1 | 1.7 | 0 | 0
CCC(=O)Nc1nnc(C(C)(C)C)s1 | 0 | 0 | 0 | 0 | 0
COc1cc2[nH]c3c(N4CCN(c5ccccn5)CC4)ncnc3c2cc1OC | 0 | 24.3 | 2.7 | 0 | 0
Cc1cc(NC(=O)CSc2nc3c(c(=O)n2-c2ccc(Br)cc2)SCC3)no1 | 49 | 20 | 0 | 0 | 0
Cn1c(Cc2cccs2)nnc1SCC(=O)N1CCCc2ccccc21 | 0 | 0 | 0 | 0 | 0
CNC(=O)/C=C1\NC(C)(C)Cc2c1ccc1ccccc21 | 0 | 22.7 | 0 | 0 | 0
Cc1ccc(NC(=O)COc2ccc(/C=N/NC(=O)CSCc3ccccc3)cc2)cc1 | - | - | 0 | 0 | -
Cc1nn(-c2ccccc2)c2c1C(=O)N(c1ccccc1)C(=O)C(C)(C)C2 | 0 | 0 | 0 | 0 | 0
OCCN1CCN(C2Cc3cc(Cl)ccc3Sc3ccc(Cl)cc32)CC1 (stereo not given) (tested in a mixture with another compound) | 0 | 8.9 | 0 | 0 | 2.4
O=C(/C=C/c1ccccc1Cl)NC(=S)Nc1ccccc1C(=O)NC1CCCCC1 | - | - | 0 | 0 | -
Cc1c(C(=O)OCc2ccccc2)[nH]c2c1C(=O)CC(c1ccco1)C2 (stereo not given) | 27 | 26 | 0 | 0 | 22
Cc1cc(C(=O)NCCCN2CCN(c3cc(Cl)ccc3C)CC2)n(-c2ccccc2)n1 | 0 | 31 | 0 | 0 | 0
SMILES | Lung fibro prol | H69AR inhibit | HCT116 PTEN-null | bCat KO growth | HUVEC inhibit
CCCCOCCCNc1ncnc2c1[nH]c1ccccc12 | 0 | 39 | 0 | 0 | 0
CC(C)(C)NC(=O)CSc1nc2ccc(NC(=O)CSc3nnc(N)s3)cc2s1 | - | - | 0 | 0 | -
O=S(=O)([O-])CCC[n+]1c(SCCCS(=O)(=O)O)sc2ccc(Cl)cc21 | - | - | 0 | 0 | -
CCOC(=O)c1cnc2c(C)c(Cl)ccc2c1Nc1ccc(S(=O)(=O)Nc2ncccn2)cc1 | - | - | 0 | 0 | -
CCC(=O)NC(=S)N1CCN(c2ccc([N+](=O)[O-])cc2Cl)CC1 | - | - | 0 | 0 | -
O=C1CCC(c2ccccc2)N1C(=O)c1cccnc1 (stereo not given) | 0 | 0 | 0 | 0 | 0
COc1ccc2cc(C(c3nnnn3Cc3ccccc3)N3CCCCCC3)c(=O)[nH]c2c1 (stereo not given) | 0 | 0 | - | - | 0
Cc1nn(-c2ccccc2)c2c1C(c1ccc([N+](=O)[O-])cc1)N1C(=N2)C(=O)Nc2ccccc21 (stereo not given) | - | - | 0 | 0 | -
CCc1ccc(C2=NNC(=Nc3cccc(S(=O)(=O)N(C)C)c3)SC2)cc1 | - | - | 0 | 3.9 | -
CCc1c(C(=O)NNC(=S)NCC(C)C)csc1C | - | - | 0 | 0 | -
CN(c1ccccc1C(=O)O)S(C)(=O)=O | 0 | 0 | 0 | 0 | 0
COC(=O)c1sc(NC(=O)c2cnccn2)c(C(=O)OC)c1C | 0 | 40 | - | - | 0
O=c1c2c3nc4ccccc4nc3n(-c3cccc(F)c3)c2ncn1Cc1ccc2c(c1)OCO2 | 0 | 18 | - | - | 0
O=c1[nH]c2ccccc2c2nc3ccccn3c12 | 0 | 35 | 0 | 0 | 0
CCCCn1c(N)nc2ccccc21 | 0 | 0 | 0 | 0 | 0
Cc1ccc(S(=O)(=O)Nc2ccnc3ccccc23)cc1 | 0 | 0 | 0 | 0 | 0
CCN(CC)S(=O)(=O)c1cccc(-c2nnc(SCc3nc4ccccc4s3)o2)c1 | 0 | 35.3 | 0 | 0 | 0
COc1cccc(OCC(=O)Nc2c(C(=O)Nc3ccc(OC)cc3OC)oc3ccccc23)c1 | 0 | 21 | - | - | 0
O=C1c2ccccc2-c2onc3c(Oc4ccccc4)cc(O)c1c23 | 0 | 25 | 0 | 0 | 0
O=C(c1ccc(Cn2cc(Cl)cn2)cc1)N1CCN(c2ccccc2)CC1 | 0 | 0 | 0 | 0 | 0
O=C1CN(CC(=O)NC(=O)NCc2ccccc2)CCN1 | - | - | 0 | 0 | -
COc1ccc(C2=Nn3c(nnc3-c3cccnc3)SC2)cc1OC | 44.8 | 0 | - | - | 0
COc1cc(COCC(O)CN2CCOCC2)cc(OC)c1OC (stereo not given) | 0 | 0 | 0 | 0 | 0
Cc1cc(NC(=O)CSc2nnc3c(C)cc4c(C)ccc(C)c4n23)no1 | 0 | 26 | 0 | 0 | 0
NNc1nc(-c2ccccc2)cc(-c2ccccc2O)n1 | - | - | 0 | 0 | -
SMILES | Lung fibro prol | H69AR inhibit | HCT116 PTEN-null | bCat KO growth | HUVEC inhibit
CC(=O)NC(c1ccco1)c1ccc2cccnc2c1O (stereo not given) | 2.2 | 0 | 0 | 5.1 | 4.6
Cc1ccc(C(=O)CSC2=C(C#N)C(c3ccco3)C3=C(CCCC3=O)N2)cc1 (stereo not given) | 0 | 18.6 | 0 | 0 | 0
[O-][n+]1onc2c1CCc1nnccc1-2 | 0 | 0 | 0 | 0 | 0
CCC1CSC(Nc2ccc(C(=O)/C=C/c3ccc(OC)c(OC)c3)cc2)=N1 (stereo not given) | - | - | 3.4 | 3.0 | -
O=C(OCn1ncc(Br)c(Br)c1=O)c1c(F)cccc1F | 2.0 | 1.0 | 1.5 | 1.4 | 2.0
O=C(Nc1ccc(N2CCOCC2)cc1)Nc1ccc2nc(-c3ccco3)c(-c3ccco3)nc2c1 | 0 | 9.5 | 0 | 0 | 22.3
N=c1c2c(-c3ccccc3)c(-c3ccccc3)oc2ncn1CCN1CCOCC1 | 0 | 0 | 0 | 0 | 0
COC(=O)c1nn(-c2ccccc2)nc1-c1nn(-c2ccccc2)nc1C(=O)OC | 0 | 25.9 | 0 | 0 | 0
Cn1c(=O)cc(OCC(=O)NCCCN2CCN(c3cccc(Cl)c3)CC2)c2ccccc21 | 0 | 0 | 0 | 0 | 0
